# ChEMBL document CHEMBL1125533, “Novel 1-(pyridylphenyl)-1-phenyl-2-imidazolylethanols with topical antiinflammatory activity” (J Med Chem, 1992)
# Key:
# [1] = Partition coefficient (logP); type: physicochemical; conditions: octanol/water
# Outline: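 log P estimated from reversed-phase HPLC retention time. Calibration curve built from shake-flask octanol/water log P values of eight pyridines. Log RT vs log P was linear.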
# Mus musculus [2] = test: In vivo inhibitory activity in a phorbol myristyl acetate (PMA) ear edema model at a dose of 100 ug/ear; type: functional
# Outline: (§1)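 Mouse ear edema, topical: inflammation induced by PMA, A23187 or arachidonic acid on one ear, with the unchallenged ear as control. Mice were killed by cervical dislocation at set times after challenge, and 6 mm punches were weighed. Edema = challenged minus unchallenged punch weight. Percent inhibition = [(C−T)/C]×100 at 100 μg/ear. Duplicate separate experiments, 10 animals per group. Student's t test.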
# Mus musculus [3] = test: (§2) In vivo inhibitory activity against arachidonic acid(AA) ear edema at a dose of 100 ug/ear; type: functional
# Outline: (§3)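 Topical mouse ear edema test at 100 µg/ear; the inflammogen is applied to one ear and the unchallenged ear serves as control. Mice are killed by cervical dislocation at set times, and 6 mm biopsy punches from each ear are weighed. Edema is the challenged-minus-unchallenged weight. Percent inhibition is [(C−T)/C]×100. Duplicate separate experiments, 10 animals per group; averages of two or more determinations.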
# [4] = target: T1, Polyunsaturated fatty acid 5-lipoxygenase (Rattus norvegicus, UniProt P12527); test: Inhibitory activity against 5-lipoxygenase of RBL-1 cell line; type: cell-based
# T1 sequence (P12527 whole entry): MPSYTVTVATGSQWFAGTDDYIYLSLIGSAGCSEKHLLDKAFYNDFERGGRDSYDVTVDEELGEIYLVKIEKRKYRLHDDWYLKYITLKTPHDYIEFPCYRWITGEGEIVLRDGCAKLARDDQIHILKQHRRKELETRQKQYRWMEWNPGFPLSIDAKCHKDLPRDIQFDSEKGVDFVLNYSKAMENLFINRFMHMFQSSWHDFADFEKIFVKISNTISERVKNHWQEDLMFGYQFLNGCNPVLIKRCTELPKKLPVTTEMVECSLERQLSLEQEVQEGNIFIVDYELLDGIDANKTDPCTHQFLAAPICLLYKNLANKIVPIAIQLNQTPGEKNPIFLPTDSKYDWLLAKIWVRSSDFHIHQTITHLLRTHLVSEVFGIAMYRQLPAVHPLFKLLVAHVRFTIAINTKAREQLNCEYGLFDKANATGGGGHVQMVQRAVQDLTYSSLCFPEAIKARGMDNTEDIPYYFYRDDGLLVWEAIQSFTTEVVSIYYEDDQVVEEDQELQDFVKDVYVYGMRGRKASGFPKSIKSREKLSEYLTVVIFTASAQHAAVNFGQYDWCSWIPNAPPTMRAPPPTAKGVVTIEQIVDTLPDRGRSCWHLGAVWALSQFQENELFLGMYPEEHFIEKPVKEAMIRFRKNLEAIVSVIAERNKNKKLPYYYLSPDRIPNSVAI
# Cyclooxygenase = target: T2, Cyclooxygenase (Bos taurus, UniProt O62664+O62698); test: Inhibitory activity against Prostaglandin G/H synthase (bovine seminal vesicles); type: protein assay
# T2 sequence (O62664 whole entry): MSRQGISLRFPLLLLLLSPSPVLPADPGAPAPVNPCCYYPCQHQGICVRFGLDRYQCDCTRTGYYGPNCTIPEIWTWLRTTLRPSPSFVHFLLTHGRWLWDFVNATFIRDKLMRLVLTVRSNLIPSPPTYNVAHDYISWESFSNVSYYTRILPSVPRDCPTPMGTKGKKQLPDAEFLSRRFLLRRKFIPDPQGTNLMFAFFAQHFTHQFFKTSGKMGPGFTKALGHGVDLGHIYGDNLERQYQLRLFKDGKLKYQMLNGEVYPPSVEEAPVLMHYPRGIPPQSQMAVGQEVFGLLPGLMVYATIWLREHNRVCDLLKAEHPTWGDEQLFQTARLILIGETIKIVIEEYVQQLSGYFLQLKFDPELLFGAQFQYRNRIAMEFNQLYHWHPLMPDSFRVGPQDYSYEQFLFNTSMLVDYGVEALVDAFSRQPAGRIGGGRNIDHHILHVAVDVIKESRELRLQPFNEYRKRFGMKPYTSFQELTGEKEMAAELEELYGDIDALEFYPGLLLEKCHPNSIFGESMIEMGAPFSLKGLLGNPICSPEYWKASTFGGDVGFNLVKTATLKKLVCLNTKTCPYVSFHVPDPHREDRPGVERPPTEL
# T2 sequence (O62698 whole entry): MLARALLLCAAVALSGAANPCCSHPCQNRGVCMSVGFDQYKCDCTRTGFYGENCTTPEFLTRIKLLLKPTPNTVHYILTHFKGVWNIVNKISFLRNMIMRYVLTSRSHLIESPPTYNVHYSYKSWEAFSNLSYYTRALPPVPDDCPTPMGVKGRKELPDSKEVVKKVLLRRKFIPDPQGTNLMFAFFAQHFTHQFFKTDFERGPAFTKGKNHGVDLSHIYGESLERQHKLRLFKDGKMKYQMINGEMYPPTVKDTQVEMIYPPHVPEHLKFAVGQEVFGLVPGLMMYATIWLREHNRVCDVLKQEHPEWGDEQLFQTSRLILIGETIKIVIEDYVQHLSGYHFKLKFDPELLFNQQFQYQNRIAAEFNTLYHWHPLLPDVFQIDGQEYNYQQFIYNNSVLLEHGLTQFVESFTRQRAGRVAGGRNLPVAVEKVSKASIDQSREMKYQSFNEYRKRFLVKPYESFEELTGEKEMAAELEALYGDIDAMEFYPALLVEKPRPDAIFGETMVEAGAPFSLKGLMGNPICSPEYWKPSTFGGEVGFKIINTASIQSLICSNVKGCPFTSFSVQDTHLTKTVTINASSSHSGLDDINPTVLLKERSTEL
# Mus musculus [5] = test: In vivo inhibitory activity against phorbol myristyl acetate (PMA) ear edema at a dose of 100 ug/ear; type: functional; outline: as §1
# Mus musculus [6] = test: (§4) In vivo inhibitory activity against A-23187 ear edema at a dose of 100 ug/ear; type: functional; outline: as §1
# Mus musculus [7] = test: as §2; type: functional; outline: as §1; remark: listed apart in the source
# Mus musculus [8] = test: as §4; type: functional; outline: as §3; remark: listed apart in the source
SMILES,logP [1],Inhibition (Mus musculus [2]),further results
OC(Cn1ccnc1)(c1ccc(-c2ccccc2)cc1)c1ccc(-c2ccncc2)cc1 (stereo not given),3.86,49%,–
CC(=O)c1ccc(C(O)(Cn2ccnc2)c2ccc(-c3ccncc3)cc2)cc1 (stereo not given),2.41,78%,–
OC(CN1CCCC1)(c1ccc(F)cc1)c1ccc(-c2ccncc2)cc1 (stereo not given),3.84,24%,–
CN(C)c1ccc(C(O)(Cn2ccnc2)c2ccc(-c3ccncc3)cc2)cc1 (stereo not given),3.29,34%,–
OC(Cn1ccnc1)(c1ccc(-c2ccncc2)cc1)c1ccccc1Cl (stereo not given),3.37,41%,–
COC(C)(OC)c1ccc(C(O)(Cn2ccnc2)c2ccc(-c3ccncc3)cc2)cc1 (stereo not given),3.45,61%,–
COC(=O)c1ccc(C(O)(Cn2ccnc2)c2ccc(-c3ccncc3)cc2)cc1 (stereo not given),2.61,62%,–
OC(Cn1cccn1)(c1ccc(F)cc1)c1ccc(-c2ccncc2)cc1 (stereo not given),2.14,28%,–
OC(Cn1cncn1)(c1ccc(F)cc1)c1ccc(-c2ccncc2)cc1 (stereo not given),1.67,53%,–
OC(Cn1cnc2ccccc21)(c1ccc(F)cc1)c1ccc(-c2ccncc2)cc1 (stereo not given),2.06,40%,–
OC(CN1CCOCC1)(c1ccc(F)cc1)c1ccc(-c2ccncc2)cc1 (stereo not given),2.82,41%,–
OCc1ccc(C(O)(Cn2ccnc2)c2ccc(-c3ccncc3)cc2)cc1 (stereo not given),2.4,24%,–
COc1ccc(C(O)(Cn2ccnc2)c2ccc(-c3ccncc3)cc2)cc1 (stereo not given),3.55,74%,–
O=Cc1ccc(C(O)(Cn2ccnc2)c2ccc(-c3ccncc3)cc2)cc1 (stereo not given),2.38,67%,–
OC(CCc1ncc[nH]1)(c1ccc(F)cc1)c1ccc(F)cc1,3.13,52%,–
OC(Cn1ccnc1)(c1ccc(-c2ccncc2)cc1)c1ccc(C(F)(F)F)cc1 (stereo not given),3.11,58%,–
Oc1c(Cc2ccccc2)ccc2ccccc12,–,–,IC50 (Cyclooxygenase): > 750 µM; ED50 (Mus musculus [7]): 7 ug ear-1; ED50 (Mus musculus [5]): 764 ug ear-1; ED50 (Mus musculus [6]): 5 ug ear-1
COc1ccc2c(c1)c(CC(=O)O)c(C)n2C(=O)c1ccc(Cl)cc1 [INDOMETHACIN],–,10%,IC50 [4]: > 25 µM; ED50 (Mus musculus [7]): 902 ug ear-1; ED50 (Mus musculus [6]): 254 ug ear-1
CC(=O)N1CCN(c2ccc(OCC3COC(Cn4ccnc4)(c4ccc(Cl)cc4Cl)O3)cc2)CC1 (stereo not given) [KETOCONAZOLE],–,–,Inhibition (Mus musculus [3]): 10%; IC50 [4]: > 25 µM; IC50 (Cyclooxygenase): > 750 µM; ED50 (Mus musculus [5]): 34 ug ear-1; Inhibition (Mus musculus [8]): 8%
COc1c(OC)c(OC(C)=O)c2cc(Cl)ccc2c1OC(C)=O [LONAPALENE],–,15%,IC50 [4]: 0.74 µM; IC50 (Cyclooxygenase): > 750 µM; ED50 (Mus musculus [7]): 103 ug ear-1; ED50 (Mus musculus [6]): 32 ug ear-1

# More lines, main results first:
logP [1],SMILES,Inhibition (Mus musculus [2]),further results
2.91,OC(Cn1ccnc1)(c1ccc(F)cc1)c1cccc(-c2ccncc2)c1 (stereo not given),74%,–
3.55,Cc1ccc(C(O)(Cn2ccnc2)c2ccc(Br)cc2)cc1 (stereo not given),18%,–
3.35,OC(Cn1ccnc1)(c1ccccc1)c1ccc(Br)cc1 (stereo not given),37%,–
4.02,COc1ccc(C(O)(Cn2ccnc2)c2ccc(Br)cc2)cc1 (stereo not given),31%,–
4.23,OC(Cn1ccnc1)(c1ccc(F)cc1)c1ccc(-c2ccccc2)cc1 (stereo not given),25%,–
3.65,OC(Cn1ccnc1)(c1ccc(-c2ccccn2)cc1)c1ccc(F)cc1F (stereo not given),51%,–
3.26,OC(Cn1ccnc1)(c1ccc(F)cc1)c1ccccc1-c1cccnc1 (stereo not given),62%,–
3.31,OC(Cn1ccnc1)(c1ccc(-c2cccnc2)cc1)c1ccc(F)cc1F (stereo not given),52%,–
3.13,Cc1ccc(C(O)(Cn2ccnc2)c2ccc(-c3ccncc3)cc2)cc1 (stereo not given),62%,Inhibition (Mus musculus [3]): 16%; IC50 [4]: > 25 µM; IC50 (Cyclooxygenase): > 750 µM; ED50 (Mus musculus [5]): 13.2 ug ear-1; ED50 (Mus musculus [6]): 13 ug ear-1
3.3,OC(Cn1ccnc1)(c1ccc(F)cc1)c1cccc(Br)c1 (stereo not given),38%,–
3.22,OC(Cn1ccnc1)(c1ccc(F)cc1)c1cccc(-c2cccnc2)c1 (stereo not given),64%,–
3.34,OC(Cn1ccnc1)(c1ccc(F)cc1)c1cccc(-c2ccccn2)c1 (stereo not given),61%,–
3.87,OC(Cn1ccnc1)(c1ccc(Br)cc1)c1ccccc1Cl (stereo not given),26%,–
3.42,OC(Cn1ccnc1)(c1ccc(F)cc1)c1ccc(Br)cc1 (stereo not given),29%,–
3.27,OC(Cn1ccnc1)(c1ccc(Cl)cc1)c1ccc(-c2ccncc2)cc1 (stereo not given),58%,–
2.29,OC(Cn1ccnc1)(c1ccccc1)c1ccc(-c2ccncc2)cc1 (stereo not given),69%,–
3.58,OC(Cn1ccnc1)(c1ccc(F)cc1)c1ccc(-c2ccccn2)cc1 (stereo not given),63%,–
3.44,OC(Cn1ccnc1)(c1ccc(Br)cc1)c1ccc(F)cc1F (stereo not given),22%,–
2.51,OC(Cn1ccnc1)(c1ccc(F)cc1)c1ccccc1-c1ccncc1 (stereo not given),86%,–
2.35,OC(Cn1cccc1)(c1ccc(F)cc1)c1ccc(-c2ccncc2)cc1 (stereo not given),58%,–
2.47,OC(Cn1ccnc1)(c1ccc(F)cc1)c1ccc(-c2ccncc2)cc1 (stereo not given),72%,IC50 [4]: > 25 µM; IC50 (Cyclooxygenase): > 750 µM; ED50 (Mus musculus [7]): 543 ug ear-1; ED50 (Mus musculus [5]): 4.6 ug ear-1; ED50 (Mus musculus [6]): 21 ug ear-1
2.95,OC(Cn1ccnc1)(c1ccc(F)cc1)c1ccc(F)cc1,50%,–
2.49,Oc1ccc(C(O)(Cn2ccnc2)c2ccc(-c3ccncc3)cc2)cc1 (stereo not given),37%,–
2.54,OC(Cn1ccnc1)(c1ccc(-c2ccncc2)cc1)c1ccc(F)cc1F (stereo not given),73%,–
3.6,OC(Cn1ccnc1)(c1cccc(Br)c1)c1ccc(F)cc1F (stereo not given),42%,–
